Experiments:
P338 [1] = experiment: Antitumor activity against P338 leukemia cells measured as toxic level at 12.5 mg/kg, ip optimal dose on days 1-5 in mice; type: functional, Mus musculus; details: route intraperitoneal
Method in brief: (§1)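 Groups of five mice were inoculated ip with 10⁶ P388 (P338) lymphocytic leukemia cells on day 0. Drug was injected ip daily on days 1–5, following NCI protocols. Optimal dose, maximum % T/C and toxic level are in mg/kg. % T/C = (average survival time of treated mice / control mice) × 100.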

P338 [2] = experiment: Antitumor activity against P338 leukemia cells measured as T/C(average survival time of treated mice/control mice*100)at 12.5 mg/kg, ip optimal dose on days 1-5 in mice; type: functional; details: Mus musculus, route intraperitoneal
Method in brief: (§2)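 Five CD2F1 mice per group received 10⁶ P388 lymphocytic leukemia cells ip on day 0. Drug was given ip daily on days 1–5, following NCI protocols. %T/C is mean survival time of treated over control mice × 100, taken at the optimal dose; the toxic dose level was also recorded.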

P338 [3] = experiment: Antitumor activity against P338 leukemia cells measured as T/C(average survival time of treated mice/control mice*100)at 3.12 mg/kg, ip optimal dose on days 1-5 in mice; type: functional; details: Mus musculus, route intraperitoneal; method in brief: as §2
P338 [4] = experiment: Antitumor activity against P338 leukemia cells measured as toxic level at 3.12 mg/kg, ip optimal dose on days 1-5 in mice; type: functional, Mus musculus; details: route intraperitoneal; method in brief: as §1
P338 [5] = experiment: Antitumor activity against P338 leukemia cells measured as T/C(average survival time of treated mice/control mice*100)at 0.4 mg/kg, ip optimal dose on days 1-5 in mice; type: functional; details: Mus musculus, route intraperitoneal; method in brief: as §2
P338 [6] = experiment: Antitumor activity against P338 leukemia cells measured as toxic level at 0.4 mg/kg, ip optimal dose on day 1 in mice; type: functional, Mus musculus; details: route intraperitoneal
Method in brief: as §1, with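 “The drug” for “Drug”, “given as a single” for “injected”, “injection” for “daily”, “day 1,” for “days 1–5,”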

P338 [7] = experiment: Antitumor activity against P338 leukemia cells measured as toxic level at 0.4 mg/kg, ip optimal dose on days 1-5 in mice; type: functional, Mus musculus; details: route intraperitoneal; method in brief: as §1
P338 [8] = experiment: Antitumor activity against P338 leukemia cells measured as T/C(average survival time of treated mice/control mice*100)at 0.4 mg/kg, ip optimal dose on day 1 in mice; type: functional; details: Mus musculus, 24 h, route intraperitoneal
Method in brief: (§3)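 Groups of five CD2F1 mice were inoculated ip with 10⁶ P388 lymphocytic leukemia cells on day 0. Drug was given as a single ip injection on day 1, following NCI protocols. %T/C = (average survival time of treated mice / control mice) × 100, taken at the optimal dose; the toxic dose level was also recorded.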

P338 [9] = experiment: Antitumor activity against P338 leukemia cells measured as T/C(average survival time of treated mice/control mice*100)at 1.56 mg/kg, ip optimal dose on days 1-5 in mice; type: functional; details: Mus musculus, route intraperitoneal; method in brief: as §2
P338 [10] = experiment: Antitumor activity against P338 leukemia cells measured as toxic level at 1.56 mg/kg, ip optimal dose on days 1-5 in mice; type: functional, Mus musculus; details: route intraperitoneal; method in brief: as §1
P338 [11] = experiment: Antitumor activity against P338 leukemia cells measured as T/C(average survival time of treated mice/control mice*100)at 25 mg/kg, ip optimal dose on day 1 in mice; type: functional; details: Mus musculus, 24 h, route intraperitoneal; method in brief: as §3
P338 [12] = experiment: Antitumor activity against P338 leukemia cells measured as toxic level at 25 mg/kg, ip optimal dose on day 1 in mice; type: functional, Mus musculus; details: route intraperitoneal
Method in brief: as §1, with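 “The drug” for “Drug”, “given as a single” for “injected”, “injection” for “daily”, “day 1,” for “days 1–5,”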

P338 [13] = experiment: Antitumor activity against P338 leukemia cells measured as toxic level at 6.25 mg/kg, ip optimal dose on days 1-5 in mice; type: functional, Mus musculus; details: route intraperitoneal; method in brief: as §1
P338 [14] = experiment: Antitumor activity against P338 leukemia cells measured as T/C(average survival time of treated mice/control mice*100)at 6.25 mg/kg, ip optimal dose on days 1-5 in mice; type: functional; details: Mus musculus, route intraperitoneal; method in brief: as §2
P338 [15] = experiment: Antitumor activity against P338 leukemia cells measured as T/C(average survival time of treated mice/control mice*100)at 25 mg/kg, ip optimal dose on days 1-5 in mice; type: functional; details: Mus musculus, route intraperitoneal; method in brief: as §2
P338 [16] = experiment: Antitumor activity against P338 leukemia cells measured as toxic level at 25 mg/kg, ip optimal dose on days 1-5 in mice; type: functional, Mus musculus; details: route intraperitoneal; method in brief: as §1
P338 [17] = experiment: Antitumor activity against P338 leukemia cells measured as T/C(average survival time of treated mice/control mice*100)at 6.25 mg/kg, ip optimal dose on day 1 in mice; type: functional; details: Mus musculus, 24 h, route intraperitoneal; method in brief: as §3
P338 [18] = experiment: Antitumor activity against P338 leukemia cells measured as toxic level at 6.25 mg/kg, ip optimal dose on day 1 in mice; type: functional, Mus musculus; details: route intraperitoneal
Method in brief: as §1, with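 “The drug” for “Drug”, “given as a single” for “injected”, “injection” for “daily”, “day 1,” for “days 1–5,”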

P338 [19] = experiment: Antitumor activity against P338 leukemia cells measured as toxic level at 3.12 mg/kg, ip optimal dose on day 1 in mice; type: functional, Mus musculus; details: route intraperitoneal
Method in brief: as §1, with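 “The drug” for “Drug”, “given as a single” for “injected”, “injection” for “daily”, “day 1,” for “days 1–5,”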

P338 [20] = experiment: Antitumor activity against P338 leukemia cells measured as T/C at 3.12 mg/kg, ip optimal dose on day 1 in mice; type: functional; details: Mus musculus, 24 h, route intraperitoneal; method in brief: as §3

`CC1=C(C)C(=O)c2[nH]c(C)nc2C1=O` showed a Toxic level (P338 [1]) of 100 mg/kg and a survival at 12.5 mg/kg (P338 [2]) of 110%.
`Cc1nc2c([nH]1)C(=O)C=CC2=O` was tested, and the survival at 3.12 mg/kg (P338 [3]) was 100% and the Toxic level (P338 [4]) was 6.25 mg/kg.
Molecule `Cn1cnc2c1C(=O)C=CC2=O` has a survival at 0.4 mg/kg (P338 [5]) of 95%, a Toxic level (P338 [6]) of 3.12 mg/kg and a Toxic level (P338 [7]) of 6.25 mg/kg. For the same molecule, the survival at 0.4 mg/kg (P338 [8]) was 76%.
With `O=C1C(Br)=C(Br)C(=O)c2[nH]cnc21` the survival at 1.56 mg/kg (P338 [9]) was 130% and the Toxic level (P338 [10]) was 12.5 mg/kg.
Work on `O=C1C(CCl)=CC(=O)c2[nH]cnc21` yielded a survival at 3.12 mg/kg (P338 [3]) of 95% and a Toxic level (P338 [4]) of 12.5 mg/kg.
`O=C1C=C(NCc2ccccc2)C(=O)c2[nH]cnc21` gave a survival at 25 mg/kg (P338 [11]) of 90%, a survival at 3.12 mg/kg (P338 [3]) of 105% and a Toxic level (P338 [4]) of 150 mg/kg. It also gave a Toxic level (P338 [12]) of 100 mg/kg.
For `O=C(Nc1ccccc1)OCc1nc2c([nH]1)C(=O)C=CC2=O`, the Toxic level (P338 [13]) was 25 mg/kg and the survival at 6.25 mg/kg (P338 [14]) was 146%.
`CC1=C(C)C(=O)c2[nH]cnc2C1=O` was tested, and the survival at 25 mg/kg (P338 [15]) was 130% and the Toxic level (P338 [16]) was 200 mg/kg.
With `CC1CN1C1=C(Br)C(=O)c2[nH]cnc2C1=O` (stereo not given) the Toxic level (P338 [13]) was 12.5 mg/kg and the survival at 6.25 mg/kg (P338 [14]) was 136%.
For `O=C1C(Br)=C(N2CC2)C(=O)c2[nH]cnc21`, the Toxic level (P338 [13]) was 12.5 mg/kg and the survival at 6.25 mg/kg (P338 [14]) was 156%.
With `NC1=C(Br)C(=O)c2[nH]cnc2C1=O` the Toxic level (P338 [13]) was 25 mg/kg and the survival at 6.25 mg/kg (P338 [14]) was 154%.
With `O=C1C=CC(=O)c2[nH]cnc21` the Toxic level (P338 [13]) was 25 mg/kg, the survival at 6.25 mg/kg (P338 [17]) was 105% and the survival at 6.25 mg/kg (P338 [14]) was 110%. It also gave a Toxic level (P338 [18]) of 12.5 mg/kg.
`CC1=C(C)C(=O)c2c(ncn2C)C1=O` gave a survival at 25 mg/kg (P338 [11]) of 95% and a Toxic level (P338 [12]) of 100 mg/kg.
Work on `O=C1C(Cl)=CC(=O)c2[nH]cnc21` yielded a survival at 6.25 mg/kg (P338 [17]) of 117% and a Toxic level (P338 [18]) of 12.5 mg/kg.
For `CCn1cnc2c1C(=O)C(C)=C(C)C2=O`, the survival at 25 mg/kg (P338 [11]) was 100% and the Toxic level (P338 [12]) was 100 mg/kg.
With `O=C1C=CC(=O)c2[nH]c(CO)nc21` the Toxic level (P338 [19]) was 12.5 mg/kg, the Toxic level (P338 [13]) was 12.5 mg/kg and the survival at 3.12 mg/kg (P338 [20]) was 105%. It also gave a survival at 6.25 mg/kg (P338 [14]) of 110%.

— ChEMBL document CHEMBL1124278, “Heterocyclic quinones with potential antitumor activity. 2. Synthesis and antitumor activity of some benzimidazole-4,7-dione derivatives” (1988)
